For assay [1], the system named is SK-OV-3. In words: Antitumor activity against human SKOV3 cells expressing RFC/PCFT/FRalpha xenografted in folate-deficient diet fed NCR SCID mouse assessed as tumor growth inhibition at 16 mg/kg, iv administered every 4 days on day 3, 7, 11 measured on day 21 relative to control. The class given is functional. Summed up: (§1)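 Ten-week-old female NCR SCID mice, fed a folate-deficient or standard folate-replete diet, were implanted subcutaneously and bilaterally with SKOV3 tumour fragments. Randomised at 5 mice/group. Dosed intravenously, 0.2 mL per injection, in 5% ethanol/1% Tween-80/0.5% NaHCO3 in water at pH 6.5, on days 3, 7 and 11. Tumours measured twice weekly and mice weighed daily. T/C taken on day 21; growth delay and log cell kill also reported.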
On the technique in general: Xenograft models place foreign cells or tissue in a host animal.

The target in assay [2] is T1, Trifunctional purine biosynthetic protein adenosine-3 (Homo sapiens) (UniProt P22102).
T1 sequence (whole entry): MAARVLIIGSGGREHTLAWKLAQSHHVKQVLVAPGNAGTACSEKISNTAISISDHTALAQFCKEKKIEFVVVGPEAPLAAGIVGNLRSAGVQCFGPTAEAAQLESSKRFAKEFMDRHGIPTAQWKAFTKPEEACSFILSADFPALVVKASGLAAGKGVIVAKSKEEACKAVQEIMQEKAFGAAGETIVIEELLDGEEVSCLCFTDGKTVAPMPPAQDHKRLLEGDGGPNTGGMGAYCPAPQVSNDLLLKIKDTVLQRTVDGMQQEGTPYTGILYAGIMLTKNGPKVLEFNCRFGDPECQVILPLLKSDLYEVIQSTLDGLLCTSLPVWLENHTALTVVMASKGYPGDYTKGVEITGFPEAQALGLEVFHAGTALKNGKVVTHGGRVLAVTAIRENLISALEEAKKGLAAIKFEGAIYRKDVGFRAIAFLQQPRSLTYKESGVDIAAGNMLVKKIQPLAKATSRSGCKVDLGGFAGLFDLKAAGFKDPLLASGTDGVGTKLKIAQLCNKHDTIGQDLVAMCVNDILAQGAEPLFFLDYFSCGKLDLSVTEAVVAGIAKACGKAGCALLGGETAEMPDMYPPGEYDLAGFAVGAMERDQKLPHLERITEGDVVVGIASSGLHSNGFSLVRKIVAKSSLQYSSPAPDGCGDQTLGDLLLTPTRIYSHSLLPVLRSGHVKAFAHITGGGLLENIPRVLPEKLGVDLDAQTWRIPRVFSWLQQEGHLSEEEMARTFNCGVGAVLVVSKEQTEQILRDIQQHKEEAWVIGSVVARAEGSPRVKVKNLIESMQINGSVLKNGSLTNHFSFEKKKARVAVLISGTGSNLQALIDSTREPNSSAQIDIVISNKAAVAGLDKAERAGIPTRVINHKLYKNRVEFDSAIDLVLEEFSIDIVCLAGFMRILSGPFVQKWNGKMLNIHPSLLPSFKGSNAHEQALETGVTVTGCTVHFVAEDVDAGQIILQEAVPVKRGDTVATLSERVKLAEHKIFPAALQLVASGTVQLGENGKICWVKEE
Kind of assay: Inhibition of GARFTase in human KB cells expressing FRalpha/PCFT/RFC assessed as cell growth inhibition after 96 hrs by CellTiter-Blue assay in presence of AICA. It is filed as cell-based. (The colour change of resazurin is a common sign of viable cells or microbes.)

Assay [3] has as its system IGROV-1. Kind of assay: Antiproliferative activity against human IGROV1 cells after 96 hrs by CellTiter-Blue assay. Particulars: IGROV-1, 96 h. It is filed as functional, cell-based. Summed up:
(§2)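 IGROV1 and SKOV3 cells plated at ~2500–5000 cells/well in folate-free RPMI 1640 with 10% dialyzed FBS, antibiotics and 2 nM LCV, over a range of drug concentrations, ±200 nM folic acid in parallel. Incubated up to 96 h. Viability read by Cell Titer Blue fluorescence (ex 560/em 590 nm).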

Assay [4] deals with SK-OV-3. Kind of assay: Antiproliferative activity against human SKOV3 cells after 96 hrs by CellTiter-Blue assay. Particulars: SK-OV-3, 96 h. The class given is functional, cell-based. Summed up: as §2
Assay [5] concerns RT16. In words: Selectivity ratio of IC50 for human RFC expressed in Chinese hamster PC43-10 cells assessed as cell growth inhibition to IC50 for human FRalpha expressed in Chinese hamster RT16 cells assessed as cell growth inhibition. It is filed as cell-based.
For assay [6], the system named is D4. In words: Selectivity ratio of IC50 for human RFC expressed in Chinese hamster PC43-10 cells assessed as cell growth inhibition to IC50 for human FRbeta expressed in Chinese hamster D4 cells assessed as cell growth inhibition. It is filed as cell-based.
Assay [7] has as its system KB. Kind of assay: Antiproliferative activity against human KB cells expressing FRalpha/PCFT/RFC assessed as cell growth inhibition after 96 hrs by CellTiter-Blue assay. The class given is functional, cell-based.
The target of assay [8] is T1, Trifunctional purine biosynthetic protein adenosine-3 (Homo sapiens). Kind of assay: Inhibition of GARFTase in human KB cells expressing FRalpha/PCFT/RFC assessed as cell growth inhibition after 96 hrs by CellTiter-Blue assay in presence of thymidine. The class given is cell-based.
Assay [9] relates to SK-OV-3. In words: Antitumor activity against human SKOV3 cells expressing RFC/PCFT/FRalpha xenografted in folate-deficient diet fed NCR SCID mouse assessed as log10 of gross cell killing at 16 mg/kg, iv administered every 4 days on day 3, 7, 11 measured twice per week. It is filed as functional. Summed up:
as §1

In assay [10] the target is T2, Proton-coupled folate transporter (Homo sapiens) (UniProt Q96NT5).
T2 sequence (whole entry): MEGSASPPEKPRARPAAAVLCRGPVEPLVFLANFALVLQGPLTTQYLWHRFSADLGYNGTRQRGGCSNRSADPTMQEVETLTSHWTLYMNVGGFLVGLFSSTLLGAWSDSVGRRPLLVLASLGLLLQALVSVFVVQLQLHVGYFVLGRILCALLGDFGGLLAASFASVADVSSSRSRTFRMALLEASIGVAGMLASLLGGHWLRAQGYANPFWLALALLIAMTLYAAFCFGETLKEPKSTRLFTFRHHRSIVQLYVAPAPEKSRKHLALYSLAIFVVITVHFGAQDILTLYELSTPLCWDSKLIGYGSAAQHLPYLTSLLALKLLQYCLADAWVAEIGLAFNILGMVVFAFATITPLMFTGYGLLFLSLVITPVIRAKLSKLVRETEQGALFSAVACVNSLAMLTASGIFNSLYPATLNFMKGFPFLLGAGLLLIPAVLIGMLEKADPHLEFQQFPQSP
In words: Binding affinity to human PCFT expressed in Chinese hamster R2/PCFT4 cells assessed as increase in intracellular drug transport at 0.5 uM at 37 degC at pH 5.5 measured over 5 mins in presence of AGF94. It is filed as cell-based.

Assay [11] concerns the target Folate receptor alpha (Homo sapiens) (UniProt P15328). Kind of assay: Displacement of [3H]-folic acid from human FRalpha expressed in Chinese hamster RT16 cells after 15 mins relative to folic acid. The class given is cell-based. Summed up:
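Competitive binding to surface folate receptor on RT16 (FRα) or D4 (FRβ) CHO cells. Cells were acid-washed (pH 3.5) to strip bound folate, then incubated in HEPES-buffered saline pH 7.4 with 50 nM [3H]folic acid plus unlabeled ligand (0–1000 nM) for 15 min at 0 °C. Bound label was normalised to protein. Affinity is the inverse molar ratio for 50% displacement, with folic acid set to 1. Mean of 4–10 experiments ±SE.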

Data on one molecule can be found in ChEMBL document CHEMBL3627626, “6-Substituted Pyrrolo[2,3-d]pyrimidine Thienoyl Regioisomers as Targeted Antifolates for Folate Receptor α and the Proton-Coupled Folate Transporter in Human Tumors” (J Med Chem, 2015).

Active and inactive are the calls of the source. The calls are words filed in the database; no cut-off is given here.

Chain of Folate receptor alpha (Homo sapiens) (P15328 25-234 limits assumed): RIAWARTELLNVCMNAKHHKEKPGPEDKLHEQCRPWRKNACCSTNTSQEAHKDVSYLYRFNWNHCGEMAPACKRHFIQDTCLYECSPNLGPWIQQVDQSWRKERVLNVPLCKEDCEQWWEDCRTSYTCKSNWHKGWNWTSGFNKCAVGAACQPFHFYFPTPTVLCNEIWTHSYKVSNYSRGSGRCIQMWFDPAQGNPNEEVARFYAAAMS

For orientation: T/C means the result in the treated group divided by that in the control group, in per cent. For orientation: IC50 means the concentration needed to halve the response being measured. As for `Nc1nc2[nH]c(CCCc3cc(C(=O)N[C@@H](CCC(=O)O)C(=O)O)cs3)cc2c(=O)[nH]1`, in assay [1], the T/C stood at 15%. The inhibition result in [2] was “inactive”. In addition, the IC50 came to 0.77 nM in [3], 15.5 nM in [4] and 0.09 nM in [7]. Further, the Ratio IC50 in assay [5] came to 610; in assay [6], 1890. In addition, the inhibition entry in assay [8] is “Active”. The LCK in [9] amounted to 1.9. The result in assay [10] was inactive. For the same molecule, the Activity in assay [11] worked out at 60%.
